According to ChEMBL document CHEMBL5335782, “Discovery of new imidazotetrazinones with potential to overcome tumor resistance” (Eur J Med Chem, 2023):
One block for each compound: values may come before it. Calls of active or inactive are those of the source. No cut-off for these calls is given here.

Experiments:
[1] = Antiproliferative activity against human U373V cells assessed as inhibition of cell growth measured […] by MTT assay; type: functional
Method in brief: (§1)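 Cells seeded at 6.5×10^2/well, left overnight, then exposed to vehicle or agent (n = 4-8; final 0.5–1000 μM; DMSO stocks of 50 or 10 mM diluted in medium). MTT read at time of addition and after 6 days at 37 °C, 5% CO₂. MTT 0.4 mg/mL for 4 h, formazan taken up in DMSO, A550. GI50 from non-linear regression; mean ± SD of >3 experiments.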

[2] = Antiproliferative activity against MGMT-expressing human U373M cells assessed as inhibition of cell growth measured after […] by MTT assay; type: functional; method in brief: as §1
[3] = tested on: HCT-116; experiment: Antiproliferative activity against MMR-deficient human HCT-116 cells assessed as inhibition of cell growth measured after […] by MTT assay; type: functional; method in brief: as §1
[4] = Induction of cell cycle arrest in MGMT-expressing human U373M cells assessed as accumulation of cells at G1 phase at 20 uM measured after 120 hrs by propidium iodide staining based flow cytometry (reference value: 66%); type: functional
[5] = Selectivity ratio of GI50 for cytotoxicity against human MRC5 cells to GI50 for antiproliferative activity against MMR-deficient human HCT-116 cells; type: toxicity, cell-based; conditions: MRC5 cells versus MMR-deficient HCT-116 cells, read-out: RatioGI50
[6] = Intrinsic clearance in rat liver microsomes in absence of NADPH; type: ADME, Microsome; conditions: read-out: CLH
[7] = Permeability of the compound measured after 6 hrs by PAMPA assay; type: ADME; conditions: read-out: permeability
Method in brief: (§2)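 PAMPA passive-diffusion assay run as contract research under the provider's protocols, with control compounds. After 6 h incubation, permeability (Pe) and percentage recovery determined.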

[8] = Induction of cell cycle arrest in MGMT-expressing human U373M cells assessed as accumulation of cells at G2/M phase at 20 uM measured after 120 hrs by propidium iodide staining based flow cytometry; type: functional
[9] = tested on: U373M; experiment: Inhibition of cell colony formation in MGMT-expressing human U373M cells assessed as reduction in clonogenic survival at >=10 uM incubated for 24 hrs followed by drug removal and incubation in medium for 14 days; type: functional, cell-based
Method in brief: (§3)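 Clonogenic survival: exponentially growing cells seeded in triplicate at 400 cells/well, attached overnight, then exposed for 24 h to 0, 2, 20 or 50 μM agent. Medium then replaced with drug-free medium for 14 days, or until control colonies held ≥50 cells. Colonies fixed in cold methanol, stained with 0.5% methylene blue, counted, and expressed relative to control. 2–3 experiments.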

[10] = Half life of the compound in phosphate buffered saline at pH 6.8 by LC-MS analysis; type: physicochemical
Method in brief: (§4)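 Half-life in phosphate buffers at pH 5, 6.8 or 7.4 followed by LC-MS; mean of two independent experiments.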

[11] = Permeability of the compound assessed as drug recovery measured after 6 hrs by PAMPA assay; type: ADME; conditions: read-out: Drug recovery; method in brief: as §2
[12] = Half life in human plasma; type: ADME, cell-free
[13] = Intrinsic clearance in human liver microsomes in absence of NADPH; type: ADME, Microsome; conditions: read-out: CLH
[14] = Stability of the compound in phosphate buffered saline at pH 5.5 by 1H NMR spectroscopy; type: physicochemical; conditions: buffer
Method in brief: (§5)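 Half-life followed by ¹H NMR spectroscopy in phosphate buffers at pH 7.4 or 5.5.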

[15] = tested on: HCT-116; experiment: Inhibition of cell colony formation in MMR-deficient human HCT-116 cells assessed as reduction in clonogenic survival at >=10 uM incubated for 24 hrs followed by drug removal and incubation in medium for 14 days; type: functional, cell-based; method in brief: as §3
[16] = Half life of the compound in phosphate buffered saline at pH 7.4 by 1H NMR spectroscopic analysis; type: physicochemical; method in brief: as §5
[17] = Half life of the compound in phosphate buffered saline at pH 5 by LC-MS analysis; type: physicochemical; method in brief: as §4
[18] = Half life in rat liver microsomes in absence of NADPH; type: ADME, Microsome
[19] = Stability of the compound in phosphate buffered saline at pH 7.4 by 1H NMR spectroscopy; type: physicochemical; conditions: buffer; method in brief: as §5
[20] = Intrinsic clearance in human liver microsomes in presence of NADPH; type: ADME, Microsome; conditions: read-out: CLH
[21] = tested on: U373V; experiment: Inhibition of cell colony formation in human U373V cells assessed as reduction in clonogenic survival at >=10 uM incubated for 24 hrs followed by drug removal and incubation in medium for 14 days; type: functional, cell-based; method in brief: as §3
[22] = Intrinsic clearance in rat liver microsomes in presence of NADPH; type: ADME, Microsome; conditions: read-out: CLH
[23] = Half life of the compound in phosphate buffered saline at pH 5.5 by 1H NMR spectroscopic analysis; type: physicochemical; method in brief: as §5
[24] = Half life in rat plasma; type: ADME, cell-free
[25] = Cytotoxicity against human MRC5 cells assessed as inhibition of cell growth measured after 7 days by MTT assay; type: toxicity, cell-based; conditions: time 7 day; method in brief: as §1
[26] = Half life of the compound in phosphate buffered saline at pH 7.4 by LC-MS analysis; type: physicochemical; method in brief: as §4
[27] = Half life in rat liver microsomes in presence of NADPH; type: ADME, Microsome
[28] = Ratio of permeability across dog MDCK cells transfected with MDR1 to permeability across wild type dog MDCK cells; type: ADME, cell-based, Canis lupus familiaris
[29] = Half life in human liver microsomes in absence of NADPH; type: ADME, Microsome
[30] = tested on: HCT-116; experiment: Induction of cell cycle arrest in MMR-deficient human HCT-116 cells assessed as accumulation of cells at pre-G1 phase at 20 uM measured after 120 hrs by propidium iodide staining based flow cytometry (Rvb ~5%); type: functional
[31] = Half life in human liver microsomes in presence of NADPH; type: ADME, Microsome

Compound: C#CCn1nnc2c(-c3nc(-c4ccc(S(C)(=O)=O)cc4)cs3)ncn2c1=O
- GI50 [1]: 22 µM
- GI50 [2]: 14.7 µM
- GI50 [3]: 37 µM

Compound: C#CCn1nnc2c(-c3nc(CO)cs3)ncn2c1=O
- GI50 [1]: 24.4 µM
- GI50 [2]: 14.8 µM
- GI50 [3]: 17.8 µM

Compound: C#CCn1nnc2c(-c3nc(C4CCC4)cs3)ncn2c1=O
- GI50 [1]: 24.2 µM
- GI50 [2]: 25.5 µM
- GI50 [3]: 20.3 µM

Compound: C#CCn1nnc2c(-c3nc(-c4ccncc4)cs3)ncn2c1=O
- GI50 [1]: 23.5 µM
- GI50 [2]: 25.1 µM
- GI50 [3]: 29 µM

Compound: C#CCn1nnc2c(-c3nc(C(F)(F)C(F)(F)F)cs3)ncn2c1=O
- GI50 [1]: 27.1 µM
- GI50 [2]: 25.8 µM
- GI50 [3]: 27.7 µM

Compound: C#CCn1nnc2c(-c3nc(-c4ccc(F)cc4)cs3)ncn2c1=O
- GI50 [1]: 27.9 µM
- GI50 [2]: 19.7 µM
- GI50 [3]: 27.6 µM

The next compounds have a lower GI50 [3] than those just listed; values first:

- GI50 [3]: 4.6 µM
Compound: C#CCn1nnc2c(-c3ncc(C)s3)ncn2c1=O
- GI50 [1]: 6.84 µM
- GI50 [2]: 3.99 µM

- GI50 [3]: 16.7 µM
Compound: C#CCn1nnc2c(-c3nc(C(=C)C)cs3)ncn2c1=O
- GI50 [1]: 18.7 µM
- GI50 [2]: 14.2 µM

- GI50 [3]: 5.97 µM
Compound: C#CCN/N=N/c1[nH]cnc1-c1nccs1
- GI50 [1]: 7.51 µM
- GI50 [2]: 5.81 µM

- microsomal CLint [6]: 17.5 µL/min/mg
- Papp at 6 h [7]: 3.18 ×10⁻⁶ cm/s
- half-life [10]: 328 min
- recovery at 6 h [11]: 17.5%
- half-life [12]: 3.34 min
- microsomal CLint [13]: 16.4 µL/min/mg
- Stability [14]: Stable
- half-life [16]: 180 min
- half-life [17]: > 480 min
- half-life [18]: 79.2 min
- Stability [19]: Stable
- GI50 [3]: 5.35 µM
- microsomal CLint [20]: 44 µL/min/mg
- microsomal CLint [22]: 37.2 µL/min/mg
- half-life [23]: 64 min
- half-life [24]: 2.66 min
- half-life [26]: 198 min
- half-life [27]: 37.8 min
- Ratio [28]: 1.11
- half-life [29]: 92.1 min
- half-life [31]: 31.6 min
Compound: C#CCn1nnc2c(-c3nccs3)ncn2c1=O
- GI50 [1]: 3.59 µM
- Activity [4]: 43%
- selectivity ratio [5]: > 5
- Activity [8]: 21%
- inhibition [9]: Active
- GI50 [2]: 4.09 µM
- inhibition [15]: Active
- inhibition [21]: Active
- GI50 at 168 h [25]: 25 µM
- Activity [30]: >60%

- GI50 [3]: 12.2 µM
Compound: C#CCn1nnc2c(-c3nc(CN4CCOCC4)cs3)ncn2c1=O
- GI50 [1]: 23.9 µM
- GI50 [2]: 10.2 µM
